Screens from PubChem.
Ecoli rRNA inh – inhibitors of bacterial rRNA selective over humanized ribosomes. E. coli WT GFP vs humanized-ribosome RFP mutants, fluorescence, 24 h; active compounds read low; DMSO median 0, no signal -100. GFP signal change (wild-type ribosome), % (test concentration not listed). actives 1.6% (n = 350,000). AID 720706;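 active = significant combined selectivity score with lowered wild-type GFP, culture density cut under 30%, mutant RFP and density less affected; inactive = any of these conditions unmet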
DENV2 CPE rescue – DENV2-induced cell death inhibition; CPE inhibition, % at 9.99 µM; actives 1.7% (n = 350,000); DENV2-infected cells, cytopathic effect rescue, plate reader; in the data active = CPE inhibition above about 20%, passing the limit was not always enough; inconclusive = no clear call, values can overlap the other calls; tested in BHK-21 cells
HIV Env fusion – HIV envelope-mediated fusion inhibition; HeLa-JRFL Env/CEM21 cell fusion, luciferase; inhibition, % at 12.3 µM; actives 1.1% (n = 360,000); AID 651610;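 active = mean replicate inhibition score of at least 50 and every replicate individually at or above 50; inconclusive = only one of the two criteria met; inactive = mean below 50 and not all replicates reaching 50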
PGC1a acetyl inh – PGC1a acetylation modulation, inhibitor mode. inhibition, % at 15.6 µM. actives 0.17% (n = 350,000). U2OS PGC1a acetylation, AlphaScreen anti-acetyl-lysine; with virally co-expressed GCN5 acetyltransferase;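 active = every replicate shows inhibition of at least 40%; inconclusive = mean inhibition at least 40% but some replicate below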
PglD DTNB – PglD (C. jejuni) enzyme inhibition. purified PglD enzyme, DTNB colorimetric CoA detection. inhibition, % at 12.5 µM. actives 0.098% (n = 360,000); in the data active = inhibition above about 16%, passing the limit was not always enough; inconclusive = no clear call, values can overlap the other calls
FN deposition inh – fibronectin deposition inhibition. AH1F fibroblasts, Alexa488-fibronectin deposition fluorescence, overnight. inhibition, % at 12.6 µM. actives 0.086% (n = 350,000). AID 743247;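 active = mean inhibition across replicates of 30% or more, regardless of how many single replicates reach that level; inconclusive = mean under 30% yet at least half of replicates reach 30%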
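Schedule: 1 h cell adhesion before compound, then overnight fibronectin incubation; test system: AH1F fibroblast monolayer depositing Alexa488-labelled fibronectin into matrix; quantity: 10000 AH1F cells per well; probe or stimulus: fluorescent fibronectin at 24 nM final; signal: fluorescence, ex 485 nm, em 525 nm; evaluation: percent inhibition as loss of matrix-bound fibronectin fluorescence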
Each line names hits and unclear results; the compound was inactive in the other large screens; [ ] = dose if it differs, or a comment. Sampled rows, rich in hits. Any-hit rate of the full collection: about 3.5%.

O=C(CC(C(=O)O)c1c[nH]c2ccccc12)c1ccccc1 (centres undefined)	PGC1a acetyl inh 81
COc1ccccc1-c1c(C(F)(F)F)oc2cc(OS(C)(=O)=O)ccc2c1=O	Ecoli rRNA inh -26 (no result: HIV Env fusion)
CC1=C(/C=C/C(C)=C/C=C/C(C)=C/CO)C(C)(C)CCC1	DENV2 CPE rescue 122 (no result: HIV Env fusion, FN deposition inh)
COc1ccc(NC(=O)N(C)C[C@@H]2Oc3c(NC(=O)Nc4ccc5c(c4)OCO5)cccc3C(=O)N([C@@H](C)CO)C[C@H]2C)cc1	none (no result: FN deposition inh)
C[C@H](CO)N1C[C@H](C)[C@H](CN(C)S(=O)(=O)Cc2ccccc2)OCc2ccccc2-c2c(n(C)c3ccccc23)C1=O	none
Cn1cc(CC(=O)Nc2ccc(Nc3cccnc3)cc2)c2ccccc21	DENV2 CPE rescue 54 (no result: PGC1a acetyl inh, PglD DTNB)
COc1ccc(CN(C)C[C@H]2OCCCC[C@@H](C)Oc3ccc(NS(=O)(=O)c4cn(C)cn4)cc3C(=O)N([C@H](C)CO)C[C@@H]2C)cc1	DENV2 CPE rescue 52.5 (no result: FN deposition inh)
NC(=S)n1[nH]c(-c2ccc([N+](=O)[O-])cc2)c(N=Nc2cccc([N+](=O)[O-])c2)c1=O	HIV Env fusion 63 (no result: DENV2 CPE rescue, PglD DTNB)
C[C@@H]1CCCCO[C@H](CN(C)Cc2ccc(C(F)(F)F)cc2)[C@@H](C)CN([C@@H](C)CO)C(=O)c2cc(NC(=O)c3ccccc3)ccc2O1	none (no result: FN deposition inh)
COc1ccc(S(=O)(=O)N(C)C[C@H]2Oc3ccc(NC(=O)CCCN(C)C)cc3C(=O)N([C@@H](C)CO)C[C@H]2C)cc1	DENV2 CPE rescue 33 (no result: HIV Env fusion, FN deposition inh)
Cc1c(CC(Cl)(Cl)Cl)c2c(n1O)CC(C)(C)CC2=O	Ecoli rRNA inh -32 (no result: PglD DTNB)
C[C@H]1CN([C@@H](C)CO)C(=O)Cc2cc(NC(=O)Nc3ccc4c(c3)OCO4)ccc2O[C@@H]1CN(C)S(C)(=O)=O	DENV2 CPE rescue 26 (no result: HIV Env fusion, PglD DTNB, FN deposition inh)
CCCCc1c(-c2ccccc2OC)ncn1CCc1ccccc1OC	none (no result: PGC1a acetyl inh, PglD DTNB)
COC(=O)Cc1ccc(NC(=O)c2ccc(C(C)(C)C)cc2)cc1	HIV Env fusion 59 (no result: Ecoli rRNA inh, DENV2 CPE rescue, FN deposition inh)
C/C=C/c1ccc([C@H]2[C@@H](CO)N3CCCCN(C(=O)Nc4ccc(OC)cc4)C[C@@H]23)cc1	DENV2 CPE rescue 30 (no result: HIV Env fusion, FN deposition inh)
C[C@H](CO)N1C[C@H](C)[C@@H](CN(C)Cc2ccncc2)Oc2cc(C3=CCCCC3)ccc2S1(=O)=O	HIV Env fusion 64[16.7 µM] (no result: FN deposition inh)
O=C(NNC(=S)NC(=O)c1ccccc1[N+](=O)[O-])c1ccccc1O	none (no result: PglD DTNB)
COc1cccc(/C=N/NC(=O)N/N=C/c2cccc(OC)c2O)c1O	Ecoli rRNA inh -31, DENV2 CPE rescue inconclusive (no result: PGC1a acetyl inh)
CSc1ccccc1NC(=O)CN(C)CC(=O)c1c(C)[nH]c2ccccc12	Ecoli rRNA inh -21
Cc1ccc(S(=O)(=O)N(C)C[C@H]2Oc3ccc(NC(=O)C4CC4)cc3C(=O)N([C@H](C)CO)C[C@@H]2C)cc1	none (no result: HIV Env fusion)
O=C(N/N=C/c1ccc(Br)cc1)c1ccccc1-n1cccc1	Ecoli rRNA inh -41 (no result: HIV Env fusion, PglD DTNB, FN deposition inh)
CCC(=O)Nc1nc(-c2ccc3c(c2)CC(C)N3S(C)(=O)=O)cs1 (centres undefined)	none
COC(=O)[C@H](Cc1ccccc1)NC(=O)Cn1cnc(C(=O)Nc2ccc(C)c(C)c2)n1	HIV Env fusion 69
C[C@H]1CCCCO[C@@H](CN(C)Cc2ccccc2)[C@@H](C)CN([C@@H](C)CO)C(=O)c2cc(NC(=O)C3CCCCC3)ccc2O1	none (no result: FN deposition inh)
c1ccc2c(c1)OCC(CNc1ncnc3sccc13)O2 (centres undefined)	HIV Env fusion 57 (no result: Ecoli rRNA inh, DENV2 CPE rescue, PGC1a acetyl inh)
CC(C)c1ccc(NC2CCCN(C(=O)c3cccc(N4CCNC4=O)c3)C2)cc1 (centres undefined)	DENV2 CPE rescue 29
N#CCCN1CCN(C(=S)c2ccc(-c3ccc(Cl)cc3)o2)CC1	Ecoli rRNA inh -28 (no result: DENV2 CPE rescue, HIV Env fusion, FN deposition inh)
O=C(NCC(F)(F)F)[C@@H]1c2ccccc2C(=O)N(CC23CC4CC(CC(C4)C2)C3)[C@H]1c1ccc(CO)cc1	HIV Env fusion 74[16.7 µM] (no result: Ecoli rRNA inh, FN deposition inh)
Cn1nc(C(F)(F)F)c(-c2ccc(F)cc2)c1NC(=O)Nc1ccc(F)cc1	Ecoli rRNA inh -30
C[C@H]1CN([C@@H](C)CO)C(=O)Cc2cc(NC(=O)Nc3ccc4c(c3)OCO4)ccc2O[C@@H]1CN(C)CC1CC1	none (no result: PGC1a acetyl inh, FN deposition inh)
COC(=O)C[C@H]1CC[C@H]2[C@@H](COc3ccc(NC(=O)c4cnccn4)cc3C(=O)N2C)O1	DENV2 CPE rescue 144 (no result: HIV Env fusion)
CCCNC(=O)N1C[C@H]2[C@@H](c3ccccc31)[C@@H](CO)N2Cc1cc(F)ccc1F	none (no result: HIV Env fusion, FN deposition inh)
O=C(NOCc1ccccc1)c1coc(-c2ccccc2)n1	Ecoli rRNA inh -26
COc1ccccc1-n1c(C)nnc1SCC(=O)Nc1cc(C)cc(C)c1	HIV Env fusion 56 (no result: Ecoli rRNA inh, DENV2 CPE rescue)
COCC(=O)Nc1ccc2c(c1)C(=O)N(C)C[C@H](OC)[C@H](C)CN(Cc1ccccc1F)[C@@H](C)CO2	none (no result: HIV Env fusion)
CC1(Cc2ccccc2C#N)C(=O)Nc2ccc(-c3ccccc3)cc21 (centres undefined)	none (no result: HIV Env fusion)
C[C@@H]1CN([C@H](C)CO)C(=O)Cc2cc(NC(=O)Nc3ccc(C(F)(F)F)cc3)ccc2O[C@H]1CN(C)S(=O)(=O)c1cccs1	none (no result: FN deposition inh)
C[C@@H]1CN([C@H](C)CO)C(=O)Cc2cc(NS(C)(=O)=O)ccc2O[C@H]1CN(C)Cc1ccc(-c2ccccc2)cc1	none (no result: FN deposition inh)
C=C[C@@H](C)N(Cc1ccc(OC)cc1)S(=O)(=O)N(Cc1ccccc1)[C@H](C=C)C(C)C	HIV Env fusion 89
CC(=O)N[C@@H]1CC[C@H](CC(=O)NCc2ccc(Cl)cc2)O[C@@H]1CO	none (no result: FN deposition inh)
COC(=O)c1ccccc1NC(=O)c1nc(S(=O)(=O)Cc2ccccc2)ncc1Cl	none (no result: PGC1a acetyl inh)
O=C(c1ccc(F)cc1)C(CN1CCOCC1)c1ccccc1 (centres undefined)	PGC1a acetyl inh 60 (no result: HIV Env fusion, FN deposition inh)
CN1C(=O)c2cc(NC(=O)Cc3cccs3)ccc2OC[C@H]2O[C@H](CC(=O)N[C@@H]3CCN(Cc4ccccc4)C3)CC[C@H]21	none (no result: PGC1a acetyl inh)
COc1ccc(NC(=O)CSc2nc3ccsc3c(=O)n2CCC(=O)O)cc1	HIV Env fusion 60
CCC1CCCCN1C(=O)c1cc(COc2ccc3ncccc3c2)on1 (centres undefined)	Ecoli rRNA inh -30 (no result: PGC1a acetyl inh, PglD DTNB)
CCOC(=O)CSc1nnc(-c2ccc(OC)cc2)n1CC	none (no result: Ecoli rRNA inh, DENV2 CPE rescue)
COCC(=O)Nc1ccc2c(c1)C(=O)N(C)C[C@H](OC)[C@H](C)CN(C(=O)Cc1ccccn1)[C@@H](C)CO2	none (no result: HIV Env fusion)
Nc1cc(=O)[nH]c(SCCSc2ccc(F)cc2)n1	DENV2 CPE rescue inconclusive, HIV Env fusion 66
Cc1cccc(/C=N\NC(=O)c2ccccc2-n2cccc2)c1	none (no result: PGC1a acetyl inh)
C[C@@]12CC(=O)NC1N(C(=O)c1cccc(C(F)(F)F)c1)C(c1ccccc1O)C2 (some centres undefined)	HIV Env fusion 105 (no result: Ecoli rRNA inh, DENV2 CPE rescue)
CNC[C@@H]1Oc2c(NS(=O)(=O)c3ccccc3)cccc2C(=O)N([C@H](C)CO)C[C@H]1C	none (no result: HIV Env fusion)
